Assay results as given in ChEMBL document CHEMBL1131567, “Ethnobotanical-directed discovery of the antihyperglycemic properties of cryptolepine: its isolation from Cryptolepis sanguinolenta, synthesis, and in vitro and in vivo activities” (1998).
Several values for one entry are separate records, joined by “and”; a condition that tells them apart may be missing. Equal entries are not always repeated.

Columns and labels:
Mus musculus [1] = organism: Mus musculus; assay: Food intake in db/db Mice expressed as gram/mouse/day and the observation made is after 48 hr.; type: functional
In short: (§1)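 Male C57BL/Ks-db/db mice, 8-9 weeks old, housed 4/cage at 22 °C with chow and water ad libitum. Mice with tail-vein plasma glucose of 350-600 mg/dL were grouped at eight per group with matched mean glucose. Oral gavage once daily for 1 or 2 days at 30 or 100 mg/kg, with vehicle control. Body weight and cage food consumption measured after 24-27 h.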

Mus musculus [2] = assay: Mean body weight expressed as grams/mouse at 0hrs, when given at 100 mg/kg; type: functional; in short: as §1
Mus musculus [3] = assay: Mean body weight expressed as grams/mouse at 24hrs, when given at 100 mg/kg; type: functional; in short: as §1
Mus musculus [4] = assay: In vivo plasma glucose lowering in db/db mice, given at 100 mg/kg in mouse, after 3 hr
Mus musculus [5] = assay: In vivo plasma glucose lowering in db/db mice, given at 100 mg/kg in mouse, after 24 hr
Mus musculus [6] = assay: Food intake in C57BL/ks Mice expressed as gram/mouse/day and the observation made at 0 -24 Hrs, when administered at a dose of 30 mg/kg; type: functional
In short: (§2)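 Lean C57BL/ks mice dosed at 30 mg/kg/day, with vehicle control, n = 8. Plasma glucose measured predose and on day 3. Body weight recorded at 0, 24 and 48 h; food intake per mouse per day over 0-24 and 24-48 h. Vehicle comparison by Student's t-test.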

Mus musculus [7] = assay: Food intake in C57BL/ks Mice expressed as gram/mouse/day and the observation made at 24-48 Hrs, when administered at a dose of 30 mg/kg; type: functional; in short: as §2
Mus musculus [8] = assay: Food intake in db/db Mice expressed as gram/mouse/day and the observation made at 0 - 24 Hrs, in db/db mice administered at a dose of 20 mg/kg; type: functional
Mus musculus [9] = assay: Food intake in db/db Mice expressed as gram/mouse/day and the observation made at 0 - 24 Hrs, in db/db mice administered at a dose of 30 mg/kg; type: functional; in short: as §1
Mus musculus [10] = assay: Food intake in db/db Mice expressed as gram/mouse/day and the observation made at 24 - 48 Hrs, in db/db mice administered at a dose of 20 mg/kg; type: functional
Mus musculus [11] = assay: Food intake in db/db Mice expressed as gram/mouse/day and the observation made at 24 - 48 Hrs, in db/db mice administered at a dose of 30 mg/kg; type: functional; in short: as §1
Mus musculus [12] = organism: Mus musculus; assay: Food intake in db/db Mice expressed as gram/mouse/day and the observed after 48 hr.; type: functional; in short: as §1
Mus musculus [13] = assay: Mean body weight expressed as grams/mouse (C57BL/ks) at 48hrs, when given at 30 mg/kg; type: functional; in short: as §2
Mus musculus [14] = assay: Compound was evaluated for the in vivo effects on plasma glucose concentrations in db/db mice administered at a dose of 20 mg/kg mean body weight expressed as grams/mouse at 0 hr; type: functional
Mus musculus [15] = assay: Compound was evaluated for the in vivo effects on plasma glucose concentrations in db/db mice administered at a dose of 20 mg/kg mean body weight expressed as grams/mouse at 24 hr; type: functional
Mus musculus [16] = assay: Compound was evaluated for the in vivo effects on plasma glucose concentrations in db/db mice administered at a dose of 30 mg/kg mean body weight expressed as grams/mouse at 0 hr; type: functional; in short: as §1
Mus musculus [17] = assay: Compound was evaluated for the in vivo effects on plasma glucose concentrations in db/db mice administered at a dose of 30 mg/kg mean body weight expressed as grams/mouse at 24 hr; type: functional; in short: as §1
Mus musculus [18] = assay: Mean body weight expressed as grams/mouse (C57BL/ks) at 0hrs, when given at 30 mg/kg; type: functional; in short: as §2
Mus musculus [19] = assay: Mean body weight expressed as grams/mouse (C57BL/ks) at 24hrs, when given at 30 mg/kg; type: functional; in short: as §2
Mus musculus [20] = assay: Effect when given at 30 mg/kg in (C57BL/ks) mouse,Predose; type: functional; in short: as §2
Mus musculus [21] = assay: Effect when given at 30 mg/kg in (C57BL/ks) mouse, after day 3; type: functional; in short: as §2
Mus musculus [22] = assay: Effect when given at 30 mg/kg in (db/db)mice,3 days postdose; type: functional
In short: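 db/db mice, eight per group with matched initial glucose, dosed orally by gavage once daily with vehicle or 30 mg/kg. Tail-vein blood taken predose and 3 h postdosing. Plasma glucose measured colorimetrically by glucose oxidase assay. Groups compared with vehicle by ANOVA and Fisher's post-hoc test.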

Rattus norvegicus [23] = assay: […] effect of drug administration on Body weight in Fructose fed STZ-treated rats, after 24 hr (Treatment group - Fructose/STZ + cryptoline HCl, 30 mg/kg); type: functional; details: in the assay text read “on day 3” for “after 24 hr”
In short: (§3)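 Male Sprague-Dawley rats, 8 weeks old, given STZ 55 mg/kg iv and a 60% fructose diet for 1 week. Rats with serum glucose of 250-350 mg/dL were sorted into matched groups (n = 14). Oral gavage once daily for 3 days with vehicle or 30 mg/kg in 2% DMSO, 10 mL/kg. Noninjected chow-fed vehicle controls (n = 19). Body weight and cage food consumption recorded daily.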

Rattus norvegicus [24] = assay: […] effect of drug administration on Body weight in Fructose fed STZ-treated rats, pre dose ((Treatment group - Fructose/STZ + cryptoline HCl, 30 mg/kg); type: functional; in short: as §3
Rattus norvegicus [25] = assay: […] effect of drug administration on food consumption in Fructose fed STZ-treated rats (Treatment group - Fructose/STZ + cryptoline HCl, 30 mg/kg); type: functional; in short: as §3

C[n+]1c2ccccc2cc2[nH]c3ccccc3c21.[I-] [CRYPTOLEPTINE IODIDE] showed a Food intake (Mus musculus [1]) of 1 g mouse-1 day-1, a Mean body weight (Mus musculus [2]) of 42.7 g mouse-1 and a Mean body weight (Mus musculus [3]) of 41.9 g mouse-1. The Change of predose (Mus musculus [4]) was -11.5% and the Change of predose (Mus musculus [5]) was -22.5%.

Work on C[n+]1c2ccccc2cc2[n-]c3ccccc3c21 [CRYPTOLEPINE] yielded a Food intake (Mus musculus [1]) of 1 g mouse-1 day-1, a Mean body weight (Mus musculus [2]) of 39.4 g mouse-1 and a Mean body weight (Mus musculus [3]) of 38.7 g mouse-1. For the same compound, the Change of predose (Mus musculus [4]) was -19.7% and the Change of predose (Mus musculus [5]) was -30%.

For C[n+]1c2ccccc2cc2[n-]c3ccccc3c21.Cl [CRYPTOLEPINE HYDROCHLORIDE], the Food intake (Mus musculus [6]) was 2.7 g mouse-1 day-1, the Food intake (Mus musculus [7]) was 2.3 g mouse-1 day-1 and the Food intake (Mus musculus [8]) was 3.3 g mouse-1 day-1. For the same compound, the Food intake (Mus musculus [9]) was 2.4 g mouse-1 day-1, the Food intake (Mus musculus [10]) was 3.8 g mouse-1 day-1 and the Food intake (Mus musculus [11]) was 2.4 g mouse-1 day-1. The Food intake (Mus musculus [12]) was 0.9 g mouse-1 day-1, the Mean body weight (Mus musculus [13]) was 22.7 g mouse-1 and the Mean body weight (Mus musculus [14]) was 38 g mouse-1 and 37.4 g mouse-1. The Mean body weight (Mus musculus [15]) was 37.9 g mouse-1, the Mean body weight (Mus musculus [16]) was 37 g mouse-1 and 35.5 g mouse-1 and the Mean body weight (Mus musculus [17]) was 36.9 g mouse-1. It also gave a Mean body weight (Mus musculus [2]) of 41 g mouse-1, a Mean body weight (Mus musculus [3]) of 39.8 g mouse-1 and a Mean body weight (Mus musculus [18]) of 23.7 g mouse-1. The Mean body weight (Mus musculus [19]) was 23.3 g mouse-1, the Change of predose (Mus musculus [20]) was 184 mg/dL and the Change of predose (Mus musculus [21]) was 171 mg/dL. The Change of predose (Mus musculus [22]) was 358 mg/dL, the Body weight (Rattus norvegicus [23]) was 223 g and the Body weight (Rattus norvegicus [24]) was 201 g. For the same compound, the Food intake (Rattus norvegicus [25]) was 18 g/day, the Change of predose (Mus musculus [4]) was -16.4% and the Change of predose (Mus musculus [5]) was -43.1%.

Work on Cn1c2ccccc2c2nc3ccccc3cc21 yielded a Food intake (Mus musculus [1]) of 4.4 g mouse-1 day-1, a Mean body weight (Mus musculus [2]) of 41.4 g mouse-1 and a Mean body weight (Mus musculus [3]) of 42 g mouse-1. The Change of predose (Mus musculus [4]) was 15.3% and the Change of predose (Mus musculus [5]) was 14.1%.
